Reference: ChEMBL document CHEMBL4819061, “New bioactive 5-arylcarboximidamidopyrazolo[3,4-c]pyridines: Synthesis, cytotoxic activity, mechanistic investigation and structure-activity relationships” (Eur J Med Chem, 2021)
Activity calls are given as the source filed them. No cut-off for these calls is given here.

Key:
MDA-MB-231 = assay: Cytotoxicity against human MDA-MB-231 cells assessed as reduction in cell viability incubated for 72 hrs by MTT assay; assay type: functional, cell-based; settings: MDA-MB-231, 72 h
Summary of the method: (§1)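 Cancer lines (MDA-MB-231, HT-1080, PC-3) were grown in DMEM with 10% FBS and penicillin/streptomycin at 37 °C in 5% CO₂. About 5000 cells/well adhered overnight, then serial compound dilutions were added for 72 h, with matching DMSO dilutions (0.5–0.0008% v/v) as controls. MTT (1 mg/ml final, serum-free phenol-red-free DMEM) ran 4 h, was solubilised in 2-propanol, and OD read at 550 nm (ref 690). IC50 is the concentration halving OD versus untreated, mean of three independent experiments.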

HT-1080 [1] = assay: Cytotoxicity against human HT-1080 cells assessed as reduction in cell viability incubated for 72 hrs by MTT assay; assay type: functional, cell-based; settings: HT-1080, 72 h; summary of the method: as §1
PC-3 = assay: Cytotoxicity against human PC-3 cells assessed as reduction in cell viability incubated for 72 hrs by MTT assay; assay type: functional, cell-based; settings: PC-3, 72 h; summary of the method: as §1
AG1523 = assay: Cytotoxicity against human AG01523 cells assessed as reduction in cell viability incubated for 72 hrs by MTT assay; assay type: cell-based; settings: AG1523, 72 h
HT-1080 [2] = assay: Induction of cell cycle arrest in human HT1080 cells assessed as accumulation at G0/G1 phase at 2 uM incubated for 24 hrs by RNase/PI staining based flow cytometric analysis (reference value: 32.86 %); assay type: functional
HT-1080 [3] = assay: Induction of cell cycle arrest in human HT1080 cells assessed as accumulation at S phase at 2 uM incubated for 24 hrs by RNase/PI staining based flow cytometric analysis (reference value: 19.59 %); assay type: functional
HT-1080 [4] = assay: Induction of cell cycle arrest in human HT1080 cells assessed as accumulation at G2/M phase at 2 uM incubated for 24 hrs by RNase/PI staining based flow cytometric analysis (reference value: 47.55 %); assay type: functional
HT-1080 [5] = assay: Induction of cell cycle arrest in human HT1080 cells assessed as accumulation at sub-diploid phase at 2 uM incubated for 24 hrs by RNase/PI staining based flow cytometric analysis (reference value: 5.36 %); assay type: functional
HT-1080 [6] = assay: Inhibition of ERK phosphorylation in human HT-1080 cells at 20 uM after 15 mins by Western blotting analysis
[7] = target: MAP kinase p38 (Homo sapiens) (UniProt O15264+Q15759+Q16539+P53778); assay: Induction of p38 MAPK phosphorylation in human HT-1080 cells at 20 uM after 15 mins by Western blotting analysis
[8] = target: RAC-alpha serine/threonine-protein kinase (Homo sapiens) (UniProt P31749); assay: Inhibition of AKT phosphorylation at Ser473 residue in human HT-1080 cells at 20 uM after 15 mins by Western blotting analysis; settings: time 15.0 mins
RAC-alpha serine/threonine-protein kinase (Homo sapiens), sequence (P31749 whole entry): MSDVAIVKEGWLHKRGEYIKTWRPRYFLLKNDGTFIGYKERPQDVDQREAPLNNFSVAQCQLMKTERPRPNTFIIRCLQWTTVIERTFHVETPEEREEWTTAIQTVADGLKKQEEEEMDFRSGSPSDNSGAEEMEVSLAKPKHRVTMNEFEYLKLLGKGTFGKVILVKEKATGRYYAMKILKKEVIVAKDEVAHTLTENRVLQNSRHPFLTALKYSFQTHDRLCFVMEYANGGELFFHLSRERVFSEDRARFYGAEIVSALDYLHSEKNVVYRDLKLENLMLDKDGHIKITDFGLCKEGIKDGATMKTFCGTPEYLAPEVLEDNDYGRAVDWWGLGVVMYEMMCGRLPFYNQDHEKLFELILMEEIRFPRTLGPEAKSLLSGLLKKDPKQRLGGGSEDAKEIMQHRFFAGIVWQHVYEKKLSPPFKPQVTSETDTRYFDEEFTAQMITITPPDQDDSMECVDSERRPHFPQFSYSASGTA

HT-1080 [9] = assay: Induction of apoptosis in human HT-1080 cells assessed as increase in PARP cleavage at 2 uM after 24 hrs by Western blotting analysis

Activity [7]: Active
inhibition [8]: 100%
SMILES: CN1CCN(c2ccc(NC(=N)c3cc4c(-c5ccccc5)n[nH]c4c(NC4CCCCC4)n3)cc2)CC1
IC50 (MDA-MB-231): 1.5 µM
IC50 (HT-1080 [1]): 0.65 µM
IC50 (PC-3): 4.63 µM
IC50 (AG1523): 12.3 µM
Percentage of cells in G0/G1 phase (HT-1080 [2]): 43.78%
Activity (HT-1080 [3]): 14.37%
Activity (HT-1080 [4]): 41.85%
Percent of cells in sub-diploid (sub-G1) phase (HT-1080 [5]): 13.49%
inhibition (HT-1080 [6]): Active
Activity (HT-1080 [9]): Active
